According to ChEMBL document CHEMBL1140164, “Isosorbide-2-carbamate esters: potent and selective butyrylcholinesterase inhibitors” (J Med Chem, 2008):
Active and inactive are the calls of the source. No cut-off for these calls is given here.

Legend:
[1] = target: Acetylcholinesterase (Electrophorus electricus, UniProt O42275); experiment: Inhibition of electric eel AchE by Ellman's method
[2] = target: T1, Cholinesterase (Homo sapiens, UniProt P06276); experiment: Inhibition of human plasma BuchE at 100 uM by Ellman's method; format: cell-free
T1 sequence (P06276 whole entry): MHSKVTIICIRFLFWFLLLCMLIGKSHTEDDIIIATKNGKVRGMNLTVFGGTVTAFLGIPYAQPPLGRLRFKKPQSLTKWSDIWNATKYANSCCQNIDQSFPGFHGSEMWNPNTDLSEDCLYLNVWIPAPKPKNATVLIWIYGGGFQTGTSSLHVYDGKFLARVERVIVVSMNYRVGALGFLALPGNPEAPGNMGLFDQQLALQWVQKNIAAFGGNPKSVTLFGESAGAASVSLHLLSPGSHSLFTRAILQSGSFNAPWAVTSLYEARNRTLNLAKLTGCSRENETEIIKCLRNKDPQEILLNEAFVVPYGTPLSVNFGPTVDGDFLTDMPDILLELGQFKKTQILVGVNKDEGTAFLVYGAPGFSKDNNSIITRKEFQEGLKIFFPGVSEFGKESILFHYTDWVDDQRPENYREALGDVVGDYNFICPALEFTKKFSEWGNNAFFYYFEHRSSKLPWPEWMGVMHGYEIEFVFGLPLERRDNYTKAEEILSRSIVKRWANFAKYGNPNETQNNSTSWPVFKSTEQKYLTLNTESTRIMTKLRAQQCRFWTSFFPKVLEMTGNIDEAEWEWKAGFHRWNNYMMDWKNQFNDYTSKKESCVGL
Method in brief: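 Ellman assay using human plasma (or purified plasma BuChE) in phosphate buffer pH 8.0 with DTNB (0.5 mM solution); 30 min enzyme–inhibitor preincubation, then BTCI (0.5 mM solution) added and rate read at 405 nm over 5 min. Percent inhibition determined at 100 µM inhibitor; triplicate.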

[3] = target: T1, Cholinesterase; experiment: Inhibition of human plasma BuchE by Ellman's method; format: cell-free
[4] = target: Acetylcholinesterase (Electrophorus electricus) (UniProt O42275); experiment: Inhibition of electric eel AchE at 100 uM by Ellman's method
Sequence of Acetylcholinesterase (Electrophorus electricus) (O42275 24-633 limits assumed): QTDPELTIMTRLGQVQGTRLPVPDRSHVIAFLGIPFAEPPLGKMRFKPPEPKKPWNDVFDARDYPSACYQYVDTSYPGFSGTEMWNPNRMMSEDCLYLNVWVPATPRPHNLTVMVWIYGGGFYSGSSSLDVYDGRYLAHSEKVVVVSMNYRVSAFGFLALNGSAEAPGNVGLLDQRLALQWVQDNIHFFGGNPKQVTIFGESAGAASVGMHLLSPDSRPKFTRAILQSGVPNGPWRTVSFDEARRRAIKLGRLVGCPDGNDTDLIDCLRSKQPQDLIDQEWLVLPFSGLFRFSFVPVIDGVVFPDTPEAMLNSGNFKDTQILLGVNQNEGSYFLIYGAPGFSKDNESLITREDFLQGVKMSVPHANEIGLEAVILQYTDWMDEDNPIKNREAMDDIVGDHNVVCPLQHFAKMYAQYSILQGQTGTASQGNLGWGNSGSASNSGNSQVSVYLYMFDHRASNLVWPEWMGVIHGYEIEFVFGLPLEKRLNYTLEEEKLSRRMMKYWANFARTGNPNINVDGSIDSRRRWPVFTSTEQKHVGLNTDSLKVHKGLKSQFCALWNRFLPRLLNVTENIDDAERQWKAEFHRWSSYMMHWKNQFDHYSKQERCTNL
Method in brief: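 Ellman assay with electric eel AChE and ATCI as substrate, phosphate buffer pH 8.0, DTNB (0.5 mM solution). Enzyme and inhibitor incubated 30 min before substrate addition; absorbance read at 405 nm over 5 min. […] Triplicate.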

[5] = Selectivity ratio of IC50 for electric eel AchE to IC50 for human plasma BuchE
[6] = target: T1, Cholinesterase; experiment: Inhibition of human plasma BuchE after 60 mins by carbamylation assay; format: cell-free
Method in brief: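 Purified human plasma BuChE (1.2 × 10^-3 mg/mL) preincubated with inhibitor in buffer in a cuvette for up to 60 min, readings at 0, 5, 10, 20, 30, 40, 50, 60 min; DTNB 0.3 mM and substrate then added, reaction followed at 412 nm for 5 min.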

[7] = target: T1, Cholinesterase; experiment: Inhibition of human plasma BuchE using variable substrate levels by carbamylation assay; format: cell-free
Method in brief: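 Time-course carbamylation with purified human plasma BuChE (1.2 × 10^-3 mg/mL), fixed inhibitor concentration, substrate varied 0.5-10 mM; preincubation sampled at 0-60 min intervals, then DTNB 0.3 mM plus substrate added and read at 412 nm for 5 min. Data plotted as ln E/E_T versus time.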

[8] = system: Plasma; experiment: Stability in 50% human plasma assessed as drug hydrolysis at 10 to 100 uM by HPLC; format: ADME, cell-free
Method in brief: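 Pooled citrated human venous plasma diluted with pH 7.4 phosphate buffer to 50%, showing normal adult BuChE activity. Compound added in acetonitrile and incubated at 37 °C. Aliquots taken at intervals, quenched in 2% ZnSO4·7H2O in MeCN-H2O (1:1) plus acetonitrile, vortexed and centrifuged. Supernatant analysed by reversed-phase HPLC with a gradient of pH 2.5 phosphate buffer:acetonitrile, 50:50 to 20:80 over 20 min.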

[9] = target: Acetylcholinesterase (Homo sapiens, UniProt P22303); experiment: Inhibition of human erythrocyte AchE by Ellman's method
Sequence of Acetylcholinesterase (Homo sapiens, UniProt P22303) (P22303 whole entry): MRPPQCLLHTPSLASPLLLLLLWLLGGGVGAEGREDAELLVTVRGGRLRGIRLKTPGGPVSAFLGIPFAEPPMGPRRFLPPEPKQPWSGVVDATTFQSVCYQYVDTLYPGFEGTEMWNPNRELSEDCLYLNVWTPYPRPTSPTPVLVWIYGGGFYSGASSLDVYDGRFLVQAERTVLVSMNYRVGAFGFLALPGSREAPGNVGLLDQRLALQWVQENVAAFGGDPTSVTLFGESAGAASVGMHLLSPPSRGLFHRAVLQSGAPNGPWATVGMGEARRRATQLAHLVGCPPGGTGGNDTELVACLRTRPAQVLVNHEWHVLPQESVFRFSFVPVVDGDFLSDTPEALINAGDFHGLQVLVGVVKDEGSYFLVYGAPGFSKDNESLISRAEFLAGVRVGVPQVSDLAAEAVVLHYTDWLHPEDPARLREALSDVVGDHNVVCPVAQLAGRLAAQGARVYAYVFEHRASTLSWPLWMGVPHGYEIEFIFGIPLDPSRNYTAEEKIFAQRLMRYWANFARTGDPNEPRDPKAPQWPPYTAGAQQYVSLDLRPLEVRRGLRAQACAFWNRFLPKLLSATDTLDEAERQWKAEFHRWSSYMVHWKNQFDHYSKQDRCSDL

[10] = organism: Homo sapiens; experiment: Selectivity ratio of IC50 for human erythrocyte AchE to IC50 for human plasma BuchE
[11] = target: T1, Cholinesterase; experiment: Inhibition of human plasma BuchE in presence of edrophonium by carbamylation assay; format: cell-free
Method in brief: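 Carbamylation time course with purified human plasma BuChE (1.2 × 10^-3 mg/mL) and inhibitor at 1 mM in the presence of 5 mM edrophonium; activity sampled over 60 min preincubation, measured with DTNB 0.3 mM and substrate at 412 nm for 5 min.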

Sequence of Acetylcholinesterase (Electrophorus electricus, UniProt O42275) (O42275 whole entry): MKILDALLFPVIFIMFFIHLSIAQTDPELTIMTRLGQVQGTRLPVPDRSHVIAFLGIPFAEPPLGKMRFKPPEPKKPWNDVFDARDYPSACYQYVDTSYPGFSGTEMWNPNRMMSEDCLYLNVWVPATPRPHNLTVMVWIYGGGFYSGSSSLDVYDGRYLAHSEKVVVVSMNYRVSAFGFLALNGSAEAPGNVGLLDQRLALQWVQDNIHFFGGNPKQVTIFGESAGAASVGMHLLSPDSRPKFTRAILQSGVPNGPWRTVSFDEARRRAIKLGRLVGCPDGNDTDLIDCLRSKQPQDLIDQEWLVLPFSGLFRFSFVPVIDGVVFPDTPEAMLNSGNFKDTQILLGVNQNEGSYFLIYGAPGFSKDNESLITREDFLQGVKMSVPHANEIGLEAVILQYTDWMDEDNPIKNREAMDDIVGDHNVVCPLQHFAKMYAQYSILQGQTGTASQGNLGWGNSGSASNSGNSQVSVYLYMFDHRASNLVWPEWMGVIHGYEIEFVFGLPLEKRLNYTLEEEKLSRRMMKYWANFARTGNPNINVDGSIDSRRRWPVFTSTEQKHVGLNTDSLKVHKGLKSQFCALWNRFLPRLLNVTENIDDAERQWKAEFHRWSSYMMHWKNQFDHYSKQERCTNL

Compound	IC50 [1] [µM]	inhibition [2] [%]	IC50 [3] [µM]	inhibition [4] [%]	Ratio IC50 [5]	also measured
O=C(/C=C/c1ccccc1)O[C@@H]1CO[C@H]2[C@@H]1OC[C@@H]2OC(=O)NCc1ccccc1	55.9	96	0.137	82	729	
C=CC[N+](C)(C)c1ccc(CCC(=O)CCc2ccc([N+](C)(C)CC=C)cc2)cc1	0.063					
CCNC(=O)O[C@H]1CO[C@H]2[C@@H]1OC[C@H]2O[N+](=O)[O-]		73	3.9	1		
O=C(NCc1ccccc1)O[C@H]1CO[C@H]2[C@@H]1OC[C@H]2OC(=O)c1cccnc1		99	0.057	33	1750	
O=C(NCc1ccccc1)O[C@H]1CO[C@H]2[C@@H]1OC[C@H]2O		95	3.7	15	> 27	
CC(C)NP(=O)(NC(C)C)OP(=O)(NC(C)C)NC(C)C [TETRAISOPROPYL PYROPHOSPHORAMIDE]	2.5					
O=C(Nc1ccccc1)O[C@H]1CO[C@H]2[C@@H]1OC[C@H]2O[N+](=O)[O-]		37		23		
CCCCNC(=O)O[C@H]1CO[C@H]2[C@@H]1OC[C@H]2O[N+](=O)[O-]	1440	92	0.894	32	1610	
CCC(=O)O[C@@H]1CO[C@H]2[C@@H]1OC[C@@H]2OC(=O)NCc1ccccc1		97	0.98	5	> 100	
CNC(=O)O[C@H]1CO[C@H]2[C@@H]1OC[C@H]2O[N+](=O)[O-]	17.2	82	5.1	67		
O=C(NCc1ccccc1)O[C@H]1CO[C@H]2[C@@H]1OC[C@H]2OC(=O)c1ccncc1		97	0.088	24		
O=C(NCc1ccccc1)O[C@H]1CO[C@H]2[C@@H]1OC[C@H]2OC(=O)c1ccc(-c2ccccc2)cc1	51.6	99	0.012	89	4190	
O=C(NCc1ccccc1)O[C@H]1CO[C@H]2[C@@H]1OC[C@H]2OC(=O)OS(=O)(=O)C(F)(F)F			0.359			
O=C(NCc1ccccc1)O[C@H]1CO[C@H]2[C@@H]1OC[C@H]2OC(=O)C1CCCC1	56.3	99	0.006	88	9380	
O=C(Nc1ccc(Cl)c(Cl)c1)O[C@H]1CO[C@H]2[C@@H]1OC[C@H]2OC(=O)c1ccccc1		38		70		
O=C(Nc1cccc(C(F)(F)F)c1)O[C@H]1CO[C@H]2[C@@H]1OC[C@H]2O[N+](=O)[O-]		10		12		
O=C(Nc1ccccc1Cl)O[C@H]1CO[C@H]2[C@@H]1OC[C@H]2O[N+](=O)[O-]		11		24		

Compound	IC50 [1] [µM]	inhibition [2] [%]	IC50 [3] [µM]	inhibition [4] [%]	Ratio IC50 [5]	also measured
O=C(Nc1ccc(Cl)c(Cl)c1)O[C@H]1CO[C@H]2[C@@H]1OC[C@H]2O[N+](=O)[O-]	9.9	28		78		
CCCCCCc1ccc(C(=O)O[C@@H]2CO[C@H]3[C@@H]2OC[C@@H]3OC(=O)NCc2ccccc2)cc1			2.8			
CC(=O)O[C@@H]1CO[C@H]2[C@@H]1OC[C@@H]2OC(=O)NCc1ccccc1		97	4.1	12	> 25	
CCCNC(=O)O[C@H]1CO[C@H]2[C@@H]1OC[C@H]2O[N+](=O)[O-]	1520	93	0.639	1	2380	
CCC(C)NC(=O)O[C@H]1CO[C@H]2[C@@H]1OC[C@H]2OC(=O)c1ccccc1 (some centres not stated)		99	0.072	31	1390	
Cc1ccc(S(=O)(=O)C(=O)O[C@@H]2CO[C@H]3[C@@H]2OC[C@@H]3OC(=O)NCc2ccccc2)cc1		25		66		
O=C(NCc1ccccc1)O[C@H]1CO[C@H]2[C@@H]1OC[C@H]2O[N+](=O)[O-]		96	0.051	35	> 2000	IC50 [6]: 0.0036 µM
CS(=O)(=O)OC(=O)O[C@@H]1CO[C@H]2[C@@H]1OC[C@@H]2OC(=O)NCc1ccccc1		9.8		3		
O=C(NC1CCCCC1)O[C@H]1CO[C@H]2[C@@H]1OC[C@H]2O[N+](=O)[O-]		99	2.5	30	> 40	
O=C(/C=C/c1ccc(O)cc1)O[C@@H]1CO[C@H]2[C@@H]1OC[C@@H]2OC(=O)NCc1ccccc1	60.4	100	0.073	81	821	
O=C(NCc1ccccc1)O[C@H]1CO[C@H]2[C@@H]1OC[C@H]2OC(=O)c1ccc2ccccc2c1	43.4	100	0.032	80	1370	
CCCCC(=O)O[C@@H]1CO[C@H]2[C@@H]1OC[C@@H]2OC(=O)NCc1ccccc1		95	0.7	4	> 142	
CNC(=O)O[C@H]1CO[C@H]2[C@@H]1OC[C@H]2OC(=O)c1ccccc1		93	0.669	54	150	
O=C(Nc1cccc(Cl)c1)O[C@H]1CO[C@H]2[C@@H]1OC[C@H]2O[N+](=O)[O-]		11		24		
O=C(NCc1ccccc1)O[C@H]1CO[C@H]2[C@@H]1OC[C@H]2OC(=O)c1ccccc1	273	99	0.0043	21	63300	Activity [7]: Dose-dependent effect; Stability [8]: Stable; IC50 [9]: 221 µM; Ratio IC50 [10]: 51000; Activity [11]: inactive
O=C(NCc1ccccc1)O[C@H]1CO[C@H]2[C@@H]1OC[C@H]2OC(=O)c1cccc2ccccc12	37.6	99	0.028	86	1340	
O=C(NCc1ccccc1)O[C@H]1CO[C@H]2[C@@H]1OC[C@H]2OC(=O)C1CC1		97	0.334	55	300	
